This note sets out measurements from ChEMBL document CHEMBL3045496, “Antifeedant activity of ethanolic extract from Flourensia oolepis and isolation of pinocembrin as its active principle compound” (2009).

The source made the active and inactive calls. The calls are words filed in the database; no cut-off is given here.

Test [1] relates to Spodoptera litura. Kind of test: Antifeedant activity against third-instar Spodoptera litura assessed per cm2 leaf disk. Type of test: functional.
Test [2] has as its system Epilachna. Kind of test: Antifeedant activity against third-instar Epilachna paenulata measured assessed per cm2 leaf disk. Type of test: functional.
Test [3] deals with Epilachna. Nature of the test: Antifeedant activity against third-instar Epilachna paenulata measured assessed per cm2 leaf disk after 24 hr by leaf disk choice test. The test is classed as functional. Put shortly: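 Two Cucurbita maxima seedling cotyledons in a Petri dish under a glass disk with two 1 cm2 holes: one solvent-treated, one solvent-control. A single larva is placed equidistant between them and feeds for 24 h. Area eaten is estimated visually by quarters, always by the same operator. AI% = [1−(T/C)]×100; means of 10 replicates.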

In test [4] the test system is Xanthogaleruca luteola. Nature of the test: Antifeedant activity against adult Xanthogaleruca luteola assessed per cm2 leaf disk after 24 hr by leaf-disk choice test.
Test [5] relates to Xanthogaleruca luteola. Kind of test: Antifeedant activity against adult Xanthogaleruca luteola measured at 10 ug/cm2 leaf disk after 24 hr by leaf-disk choice test relative to control.
The test system of test [6] is Spodoptera frugiperda. Kind of test: Antifeedant activity against third-instar Spodoptera frugiperda (fall armyworm) measured at 10 ug/cm2 leaf disk after 3 to 4 hr by leaf-disk choice test relative to control. The test is classed as functional. Put shortly:
(§1)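 Two-choice leaf-disk assay with third-instar larvae collected in the field and kept on pumpkin for 2–3 days beforehand. Treated and solvent-control 1 cm2 disks of C. maxima cotyledon are offered together, and the area of each consumed (0–100%) is scored visually by quarters by the same operator. AI% = [1−(T/C)]×100; means of 10 replicates.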

Test [7] relates to Spodoptera frugiperda. Kind of test: Antifeedant activity against third-instar Spodoptera frugiperda (fall armyworm) measured at 100 ug/cm2 leaf disk after 3 to 4 hr by leaf-disk choice test relative to control. Type of test: functional. Put shortly:
as §1

The test system of test [8] is Xanthogaleruca luteola. Kind of test: Antifeedant activity against adult Xanthogaleruca luteola measured at 1 ug/cm2 leaf disk after 24 hr by leaf-disk choice test relative to control.
Test [9] deals with Spodoptera frugiperda. Nature of the test: Antifeedant activity against third-instar Spodoptera frugiperda (fall armyworm) assessed per cm2 leaf disk after 3 to 4 hr by leaf-disk choice test. Type of test: functional.
The test system of test [10] is Epilachna. Kind of test: Antifeedant activity against third-instar Epilachna paenulata measured at 100 ug/cm2 leaf disk after 24 hr by leaf-disk choice test relative to control. Type of test: functional.
For test [11], the system named is Spodoptera frugiperda. Nature of the test: Antifeedant activity against third-instar Spodoptera frugiperda (fall armyworm) measured at 50 ug/cm2 leaf disk after 3 to 4 hr by leaf-disk choice test relative to control. The test is classed as functional. Put shortly:
as §1

The test system of test [12] is Epilachna. Kind of test: Antifeedant activity against third-instar Epilachna paenulata measured at 10 ug/cm2 leaf disk after 24 hr by leaf-disk choice test relative to control. The test is classed as functional.
Test [13] deals with Epilachna. Nature of the test: Antifeedant activity against third-instar Epilachna paenulata measured at 5 ug/cm2 leaf disk after 24 hr by leaf-disk choice test relative to control. The test is classed as functional.
Test [14] relates to Epilachna. Nature of the test: Antifeedant activity against third-instar Epilachna paenulata measured at 50 ug/cm2 leaf disk after 24 hr by leaf-disk choice test relative to control. Type of test: functional.
Test [15] concerns Spodoptera frugiperda. Kind of test: Antifeedant activity against third-instar Spodoptera frugiperda (fall armyworm) measured at 5 ug/cm2 leaf disk after 3 to 4 hr by leaf-disk choice test relative to control. The test is classed as functional. Put shortly:
as §1

Test [16] deals with Xanthogaleruca luteola. Nature of the test: Antifeedant activity against adult Xanthogaleruca luteola measured at 50 ug/cm2 leaf disk after 24 hr by leaf-disk choice test relative to control.
Test [17] has as its system Xanthogaleruca luteola. Nature of the test: Antifeedant activity against adult Xanthogaleruca luteola measured at 5 ug/cm2 leaf disk after 24 hr by leaf-disk choice test relative to control.
The subject of test [18] is Xanthogaleruca luteola. Nature of the test: Antifeedant activity against adult Xanthogaleruca luteola measured at 100 ug/cm2 leaf disk after 24 hr by leaf-disk choice test relative to control.
For test [19], the system named is Epilachna. Kind of test: Antifeedant activity against third-instar Epilachna paenulata measured at 1 ug/cm2 leaf disk after 24 hr by leaf disk choice test relative to control. The test is classed as functional.

In turn, `COc1c(OC)c(O)c2c(=O)c(OC)c(-c3ccccc3)oc2c1OC` gave an ED50 in test [1] of 7.16 µg.
The same measure, in the same setting: then `COc1ccc(-c2oc3c(OC)c(OC)c(OC)c(O)c3c(=O)c2OC)cc1` [5-HYDROXYAURANETIN], with 42.8 µg.
In the case of `C[C@@H]1CC[C@H]2[C@@H](C)C(=O)O[C@@H]3O[C@@]4(C)CC[C@@H]1[C@]32OO4` [ARTEMISININ], the ED50 in test [2] came out at 14.7 µg.
In test [3], `C/C=C(\C)C(=O)O[C@H]1C[C@@H](OC(C)=O)[C@@]2(C(=O)OC)CO[C@H]3[C@@H](O)[C@@](C)([C@]45O[C@@]4(C)[C@@H]4C[C@H]5O[C@@H]5OC=C[C@@]54O)[C@H]4[C@]1(CO[C@]4(O)C(=O)OC)[C@@H]32` [AZADIRACHTIN A] showed an ED50 of 0.59 µg.
Take `Oc1cc(O)c2c(c1)OC(c1ccc(O)c(O)c1)C(O)C2` (configuration not stated) [CATECHIN]: the ED50 in test [4] stood at 50.22 µg; in test [3] it was 47.6 µg.
The molecule `O=c1cc(-c2ccccc2)oc2cc(O)cc(O)c12` [CHRYSIN] gave an ED50 in [1] of 635 µg.
In turn, `O=c1cc(-c2ccccc2)oc2ccccc12` [FLAVONE] gave an ED50 in test [1] of 24.6 µg.
In turn, `CC(=O)O[C@@H]1C[C@H](O)[C@@]23COC(O)[C@]1(C)[C@@H]2C[C@@H](O)[C@]1(C)[C@@H]3[C@H](O)C(=O)[C@@]2(C)[C@H](c3ccoc3)C[C@H]3O[C@@]312` (some centres not stated) [MELIARTENIN] displayed an ED50 in test [2] of 0.8 µg.
Take `O=C1C[C@@H](c2ccc(O)cc2)Oc2cc(O)cc(O)c21` [NARINGENIN]: the ED50 in test [3] stood at 160.15 µg.
Turning to `O=C1C[C@@H](c2ccccc2)Oc2cc(O)cc(O)c21` [PINOCEMBRIN], the AFI stood at 62% in test [5]; 70% in test [6]; 92% in test [7]; 0% in test [8]; 99.1% in test [10]; 91% in test [11]. For the same molecule, the AFI in [12] worked out at 62%; in [13], 21%; in [14], 90%; in [15], 21%; in [16] it was 94%; in [17] it was 62%. Also, the figures for the AFI in test [18] and in [19] were 98% and 12%, respectively. Also, the values for the ED50 in test [9], in test [4] and in [3] were 8.86 µg, 6.13 µg and 7.98 µg, respectively.
As for `O=c1c(O)c(-c2ccc(O)c(O)c2)oc2cc(O)cc(O)c12` [QUERCETIN], in test [1], the result was inactive. Besides, the figures for the ED50 in [4] and in test [3] were 178.52 µg and 9.26 µg, respectively.
Regarding `C=C(C)[C@H]1Cc2c(ccc3c2O[C@@H]2COc4cc(OC)c(OC)cc4[C@@H]2C3=O)O1` [ROTENONE], the ED50 in test [1] amounted to 59.1 µg.
`CC(=O)O[C@@H]1C[C@H](O)[C@@]23CO[C@@H](O)[C@]1(C)[C@@H]2C[C@@H](O)[C@]1(C)[C@@H]3C(=O)[C@H](OC(C)=O)[C@@]2(C)[C@H](c3ccoc3)C[C@H]3O[C@]321` [TOOSENDANIN] displayed an ED50 in test [2] of 3.69 µg.
